Only some compounds are listed: those with a hit (about 3.5% of all), similar ones and a draw of the others.
MrgX1 PAM = human MrgX1 positive allosteric modulation, primary screen. Q96LB2. MrgX1-HEK293, Fluo-4 calcium flux, FDSS; hits give high values. B-score at 10 µM. 0.63% of 310,000 active;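 active means plate-corrected calcium response at least 3 library SD above typical, normal starting fluorescence, not activating the receptor alone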;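 further: compound read alongside a low EC10 to EC30 dose of BAM8-22 agonist; peak minus trough fluorescence over baseline measured at the second addition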
Target sequence (Q96LB2 whole entry, looked up): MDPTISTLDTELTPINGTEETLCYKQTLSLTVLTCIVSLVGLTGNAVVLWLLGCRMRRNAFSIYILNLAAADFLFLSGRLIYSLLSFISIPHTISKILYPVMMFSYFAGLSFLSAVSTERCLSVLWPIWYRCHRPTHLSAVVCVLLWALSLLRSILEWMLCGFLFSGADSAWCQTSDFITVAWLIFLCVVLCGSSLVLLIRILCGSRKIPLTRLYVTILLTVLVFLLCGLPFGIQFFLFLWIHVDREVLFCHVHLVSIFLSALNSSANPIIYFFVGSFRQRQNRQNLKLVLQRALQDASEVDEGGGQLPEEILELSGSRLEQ
MrgX1 agonist = agonists of human MrgX1 receptor; 0.44% of 310,000 active; Q96LB2; AID 588627; MrgX1-HEK293 cells, Fluo-4 calcium fluorescence, agonist mode; hits give high values; B-score at 10 µM;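 active means calcium response B-score plate-corrected fluorescence ratio at least 3 library SD, with starting fluorescence B-score inside 5 SD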
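Material: HEK293 cells stably expressing human MrgX1 receptor | Quantity: 15,000 cells per well | Times: Cells plated overnight, dye loaded 0.5 h 37 °C, 0.5 h room temperature | Measured by: Kinetic Fluo-4 NW fluorescence of intracellular calcium | Control set: Positive and negative controls per plate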
RGS4 act = potentiators or activators of RGS4. HEK293 M3R/inducible RGS4, carbachol calcium flux Fluo4; hits give low values. B-score at 10 µM. 0.92% of 310,000 active;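 active means B-score of the integrated calcium signal more than 4 SD below the library mean, with starting fluorescence not abnormally high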;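 further: negative B-score means reduced calcium response which marks RGS4 activation or potentiation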
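Test system: HEK293 cells with stable M3R and inducible RGS4; also added: carbachol at ECmax as muscarinic agonist stimulus; schedule: dye loading 30 min 37 °C, buffer rest 30 min RT; technique: kinetic calcium fluorescence imaging with Fluo4-AM dye, 2 µM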
MrgX1 antag = blocks BAM8-22 activation of human MrgX1 receptor. Q96LB2. MRGX1-HEK293 calcium flux, Fluo-4, BAM8-22 antagonism; hits give low values. B-score at 10 µM. 1.3% of 310,000 active;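 active means calcium-response B-score plate-corrected more than 3 library SD below zero, starting fluorescence within 5 deviations, no agonist response on first addition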;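 further: peak minus trough fluorescence over baseline after final BAM8-22 challenge near maximal dose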
RGS4 inh = human RGS4 inhibition. AID 463165. P49798. B-score at 10 µM. HEK293 M3R/RGS4 inducible, Fluo-4 calcium flux; hits give high values; triggered by carbachol at its EC20. 0.45% of 310,000 active;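 active means B-score, a plate-corrected calcium signal, over three deviations above library mean, with baseline fluorescence within five deviations of library mean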;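 further: RGS4 expression induced by doxycycline in cells with stable M3 receptor; B-score is computed from the integrated fluorescence ratio over baseline after carbachol; higher B-score means a larger calcium signal and so more RGS4 inhibition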
Target sequence (P49798 whole entry, looked up): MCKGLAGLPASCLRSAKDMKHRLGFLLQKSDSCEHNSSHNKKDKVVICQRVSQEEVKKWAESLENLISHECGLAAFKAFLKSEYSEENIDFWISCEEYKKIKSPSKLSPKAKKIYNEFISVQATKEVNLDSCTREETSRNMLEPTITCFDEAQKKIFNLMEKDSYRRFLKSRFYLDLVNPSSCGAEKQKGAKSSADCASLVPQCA
MrgX1 ant reconf = human MrgX1 receptor antagonism, re-confirmation screen | shares compounds with MrgX1 antag | MrgX1-HEK293, BAM8-22 calcium flux, Fluo-4; hits give low values | remaining BAM8-22 calcium response % of control (hits give low values), % at 10 µM | 19% of 2,300 active;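 active means remaining agonist calcium response no higher than 100% minus 3 SD of agonist-only control wells, with starting fluorescence near control levels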;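 further: agonist BAM8-22 given at a near maximal EC90 to ECmax level; peak minus minimum fluorescence divided by baseline after agonist addition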
HEK293 Ca flux = MrgX1 antagonist counter-screen hit in parental HEK293 cells; Fluo-4 calcium fluorescence, FDSS; fluorescence ratio F(max-min)/F0 at 10 µM; shares compounds with MrgX1 antag; 2% of 4,000 active; AID 624111;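 active means duplicate-averaged calcium fluorescence ratio at least three times the standard deviation of buffer wells, a nonspecific response in parental cells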
HEK293 Ca counter = MrgX1 allosteric activator counter-screen hit in parental HEK293 cells. shares compounds with MrgX1 antag. parental HEK293 calcium flux, Fluo-4 fluorescence ratio; hits give high values. fluorescence ratio F(max-min)/F0 at 10 µM. 0.4% of 4,000 active. AID 624114;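 active means calcium fluorescence ratio, averaged over duplicates, at least 3 SD of the buffer-well ratio, meaning a nonspecific response in receptor-free cells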;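 further: untransfected parental HEK293 lacking MrgX1 used as counterscreen for MrgX1 allosteric activators; fluorescence change taken during the second addition on a kinetic imager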
HEK293 Ca cntr2 = counter-screen for MrgX1 activators: effect in parental HEK293 cells; shares compounds with MrgX1 antag; fluorescence ratio F(max-min)/F0 at 10 µM; 8.7% of 4,000 active; Fluo-4 calcium fluorescence (FDSS); hits give high values;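 active means calcium fluorescence ratio at least three times the spread of buffer wells, meaning a non-specific response in parental cells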
* marks the source's active call; other numbers are inactive results; i = inactive; . = no result shown.

SMILES | MrgX1 PAM | MrgX1 agonist | RGS4 act | MrgX1 antag | RGS4 inh | MrgX1 ant reconf | HEK293 Ca flux | HEK293 Ca counter | HEK293 Ca cntr2
CCOC(=O)c1c(C)[nH]c(C)c1C(=O)CSc1nc2ccccc2c(=O)n1-c1ccc(F)cc1 | i | i | i | -5.3* | i | 83%* | i | i | i
CCOC(=O)C1CCCN(S(=O)(=O)c2cc3c4c(c2)CCN4C(=O)CC3)C1 (stereo not drawn) | i | i | i | -4.8* | i | i | i | i | i
Cc1ccc(Cl)c(OCC(=O)Nc2sc(C)c(C)c2C#N)c1 | i | i | i | -7.9* | i | i | i | i | i
COc1ccccc1C(=O)N1CCN(CCc2ccccc2)CC1 | i | i | i | -5.4* | i | i | i | i | i
Cc1cc(C(=O)N2CC=C(c3ccccc3)CC2)c2ccccc2n1 | i | i | i | -4.7* | i | i | i | i | i
O=C(O)CCNc1ccc(NCCC(=O)O)c2c1C(=O)c1ccccc1C2=O | i | i | i | -4.7* | i | i | i | i | i
Cc1ccc(Cc2cnc(N3C(=N)SC(c4ccccc4)C3=O)s2)cc1 (stereo not drawn) | i | i | i | -5.2* | i | i | i | i | i
COc1ccc(C(=O)Oc2ccc3c(C)cc(=O)oc3c2C(C)=O)cc1 | i | i | i | -4.6* | i | i | i | i | i
Cc1ccnc(N2CCC(C(=O)Nc3ccc(Oc4ccccc4)cc3)CC2)n1 | i | i | i | i | i | . | . | . | .
COc1ccc(NC(=O)C(=O)Nc2cccc3cccnc23)cc1OC | i | i | i | i | i | . | . | . | .
CN(CCN1CCOCC1)C(=O)CC1C(=O)NCCN1Cc1ccccc1F (stereo not drawn) | i | i | i | -8.6* | i | i | i | i | i
CCOC(=O)c1nc(N/N=C/c2ccccc2)sc1Br | i | i | i | i | i | . | . | . | .
COC(=O)c1cc(=O)n(Cc2ccc(F)cc2)c(=Nc2ccccc2)s1 | i | i | i | i | i | . | . | . | .
COc1ccc(C(=O)COC(=O)Cc2n[nH]c(=O)c3ccccc23)c(OC)c1 | i | i | i | -8.2* | i | i | i | i | i
CCN1C(=O)[C@H]2[C@@H](c3ccc(C)cc3)N3C(=O)N(c4cccc(Cl)c4)C(=O)[C@@]3(Cc3ccc(Cl)cc3)[C@H]2C1=O | i | i | . | i | . | . | . | . | .
Cc1ccc(SCCCCN2CCNCC2)cc1 | i | i | i | i | i | . | . | . | .
Cn1c(CCC(=O)OCC(=O)NCC(F)(F)F)nc(=O)c2ccccc21 | i | i | i | -5.6* | i | i | i | i | i
CC(C)c1ccc(C(CC(=O)O)NC(=O)c2cccs2)cc1 (stereo not drawn) | i | i | i | i | i | . | . | . | .
CCOCCCNC(=O)C(NC(=O)c1cnccn1)c1ccc(C)cc1 (stereo not drawn) | i | i | i | i | i | . | . | . | .
CCCC(=O)Nc1ccccc1N1CCN(C(=O)C(C)C)CC1 | i | i | i | -5.2* | i | i | i | i | i
CN(c1ccccc1C(=O)Nc1cccc(Cl)c1Cl)S(C)(=O)=O | i | i | i | i | i | . | . | . | .
O=C(OCCN1CCOCC1)c1ccc2c(c1)OCCO2 | i | i | i | i | i | . | . | . | .
O=C(c1ccco1)[C@@H]1[C@@H]2C(=O)N(c3ccccc3)C(=O)[C@@H]2C2c3ccccc3C=CN21 (stereo partly drawn) | i | i | i | i | i | . | . | . | .
CC(=O)Cc1ccccc1OC(=O)c1ccco1 | i | i | i | -6.2* | i | i | i | i | i
O=C(Nc1ccccc1)Nc1cccc(C(F)(F)F)c1 | i | i | i | -5.2* | i | 84%* | i | i | i
SMILES | MrgX1 PAM | MrgX1 agonist | RGS4 act | MrgX1 antag | RGS4 inh | MrgX1 ant reconf | HEK293 Ca flux | HEK293 Ca counter | HEK293 Ca cntr2
COc1ccccc1NC(=S)N(CCN1CCCCCC1)Cc1cccs1 | i | i | i | i | i | . | . | . | .
Cc1cc(C)c(S(=O)(=O)N2CCCc3ccccc32)c(C)c1 | i | i | i | -7.1* | i | i | i | i | 52*
O=C(NC1CCCN(c2ccc(C(F)(F)F)cn2)C1)c1cc(Cl)ccc1F (stereo not drawn) | i | i | i | -6.6* | i | i | i | i | i
CCOC(=O)c1oc2ccc(/C=N/O)c(Cl)c2c1C | i | i | i | i | i | . | . | . | .
CCOC(=O)CNc1c(N2CCN(c3ccccn3)CC2)c(=O)c1=O | i | i | i | -6.5* | i | i | i | i | i
CCOC(=O)c1c(-c2ccccc2)oc2ccc(OCC)cc12 | i | i | i | i | i | . | . | . | .
O=C(Nc1ccc(-c2ccccc2)cc1)c1ccc2c(c1)S(=O)(=O)c1ccccc1C2=O | i | i | i | -4.7* | i | i | i | i | i
O=C(NCC1CCN(Cc2cccc(Cl)c2)CC1)Nc1ccccc1Cl | i | i | i | -5.7* | i | i | i | i | i
CCCCNS(=O)(=O)c1ccc2nc(-c3cccnc3)cc(C(=O)NCCCOCC)c2c1 | i | i | i | i | i | . | . | . | .
CCC1(C)NC(=O)N(CC(=O)N2N=C(c3ccccc3)CC2c2ccc(OC)cc2)C1=O (stereo not drawn) | i | i | i | i | i | . | . | . | .
CS(=O)(=O)N1CCC2(CC1)OCCN2S(=O)(=O)c1ccccc1 | i | i | i | -6.9* | i | i | i | i | i
CN(C)c1ccc(/C=N/n2c(-c3cccnc3)n[nH]c2=S)cc1 | i | i | i | i | i | . | . | . | .
CC(=O)NC1(C(F)(F)F)C(=O)Nc2c1c(=O)[nH]c(=O)n2CCc1ccccc1 (stereo not drawn) | i | i | i | i | i | . | . | . | .
